Data as given in ChEMBL document CHEMBL1140881, “Discovery of 13-oxa prostaglandin analogs as antiglaucoma agents: synthesis and biological activity” (Bioorg Med Chem, 2009).
Activity calls are given as the source filed them. The calls are words filed in the database; no cut-off is given here.

Columns and labels:
[1] = species: Macaca fascicularis; assay: Inhibition of intraocular pressure in hypertensive monkey at 3 ug, bid after 4th dose measured after 16 hrs; parameters: scale not given: the % may be the effect or the level left
[2] = species: Oryctolagus cuniculus; assay: Effect on ocular irritation in New Zealand albino rabbit assessed as incidence of conjunctival swelling at 0.03 ug after 1 to 5 hrs; format: functional, Conjunctiva
Outline: (§1)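 Topical single 30 µL drop into both eyes of each of five rabbits, doses 0.03–100 µg. Vehicle was trimethamine/boric acid buffer with 4.6% mannitol, HCO-40, 0.01% EDTA and 0.01% benzalkonium chloride, pH 7.4. Eyes were scored at 1, 2, 3 and 5 h. The percent of eyes scoring +2 or greater, pooled across all time points, is reported as study % incidence. Qualitative, with no statistics.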

[3] = species: Oryctolagus cuniculus; assay: Effect on ocular irritation in New Zealand albino rabbit assessed as incidence of ocular discharge at 0.1 ug after 1 to 5 hrs; format: functional, Eye
Outline: as §1

[4] = species: Oryctolagus cuniculus; assay: Effect on ocular irritation in New Zealand albino rabbit assessed as incidence of conjunctival hyperemia at 0.03 ug after 1 to 5 hrs; format: functional, Conjunctiva
Outline: as §1

[5] = species: Oryctolagus cuniculus; assay: Effect on ocular irritation in New Zealand albino rabbit assessed as incidence of conjunctival hyperemia at 0.1 ug after 1 to 5 hrs; format: functional, Conjunctiva
Outline: as §1

[6] = species: Felis catus; assay: Acute […] response in normotensive cat assessed as AUC (1 to 5 hrs) at 0.1 ug; format: functional
Outline: (§2)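 Conscious cats held in cat bags under uniform room lighting. Horizontal pupil diameter read with a hand-held micrometer, then again at 0.5, 1, 1.5, 2, 2.5, 3, 4 and 5 h after topical dosing. The AUC of pupil diameter change versus time over 1–5 h was computed from group averages. Ranking is qualitative, with no statistics.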

[7] = species: Felis catus; assay: Acute […] response in normotensive cat assessed as AUC (1 to 5 hrs) at 1 ug; format: functional
Outline: as §2

[8] = species: Oryctolagus cuniculus; assay: Effect on ocular irritation in New Zealand albino rabbit assessed as incidence of conjunctival hyperemia at 30 ug after 1 to 5 hrs; format: functional, Conjunctiva
Outline: as §1

[9] = species: Oryctolagus cuniculus; assay: Effect on ocular irritation in New Zealand albino rabbit assessed as incidence of conjunctival swelling at 0.1 ug after 1 to 5 hrs; format: functional, Conjunctiva
Outline: as §1

[10] = species: Oryctolagus cuniculus; assay: Effect on ocular irritation in New Zealand albino rabbit assessed as incidence of ocular discharge at 0.03 ug after 1 to 5 hrs; format: functional, Eye
Outline: as §1

[11] = species: Oryctolagus cuniculus; assay: Effect on ocular irritation in New Zealand albino rabbit assessed as incidence of ocular discharge at 1 ug after 1 to 5 hrs; format: functional, organism-based, Eye
Outline: as §1

[12] = species: Oryctolagus cuniculus; assay: Effect on ocular irritation in New Zealand albino rabbit assessed as incidence of conjunctival swelling at 0.3 ug after 1 to 5 hrs; format: functional, Conjunctiva
Outline: as §1

[13] = species: Oryctolagus cuniculus; assay: Effect on ocular irritation in New Zealand albino rabbit assessed as incidence of ocular discharge at 30 ug after 1 to 5 hrs; format: functional, Eye
Outline: as §1

[14] = species: Oryctolagus cuniculus; assay: Effect on ocular irritation in New Zealand albino rabbit assessed as incidence of conjunctival swelling at 1 ug after 1 to 5 hrs; format: functional, Conjunctiva
Outline: as §1

[15] = species: Oryctolagus cuniculus; assay: Effect on ocular irritation in New Zealand albino rabbit assessed as incidence of conjunctival swelling at 10 ug after 1 to 5 hrs; format: functional, Conjunctiva
Outline: as §1

[16] = species: Felis catus; assay: Toxicity in normotensive cat assessed as ocular irritation; format: organism-based, Eye; details: in vivo
[17] = species: Macaca fascicularis; assay: Toxicity in monkey assessed as drug tolerance; details: cynomolgus monkey, in vivo
[18] = species: Felis catus; assay: Acute […] response in normotensive cat assessed as AUC (1 to 5 hrs) at 0.3 ug; format: functional
Outline: as §2

[19] = species: Felis catus; assay: Toxicity in normotensive cat assessed as discomfort; format: organism-based; details: in vivo
[20] = species: Oryctolagus cuniculus; assay: Effect on ocular irritation in New Zealand albino rabbit assessed as incidence of ocular discharge at 0.3 ug after 1 to 5 hrs; format: functional, Eye
Outline: as §1

[21] = species: Macaca fascicularis; assay: Inhibition of intraocular pressure in hypertensive monkey at 3 ug, bid after 5th dose; parameters: scale not given: the % may be the effect or the level left
[22] = species: Oryctolagus cuniculus; assay: Effect on ocular irritation in New Zealand albino rabbit assessed as incidence of conjunctival swelling at 30 ug after 1 to 5 hrs; format: functional, Conjunctiva
Outline: as §1

[23] = species: Oryctolagus cuniculus; assay: Effect on ocular irritation in New Zealand albino rabbit assessed as incidence of conjunctival hyperemia at 3 ug after 1 to 5 hrs; format: functional, Conjunctiva
Outline: as §1

[24] = species: Oryctolagus cuniculus; assay: Effect on ocular irritation in New Zealand albino rabbit assessed as incidence of conjunctival swelling at 3 ug after 1 to 5 hrs; format: functional, Conjunctiva
Outline: as §1

[25] = species: Oryctolagus cuniculus; assay: Effect on ocular irritation in New Zealand albino rabbit assessed as incidence of ocular discharge at 10 ug after 1 to 5 hrs; format: functional, Eye
Outline: as §1

[26] = species: Macaca fascicularis; assay: Inhibition of intraocular pressure in hypertensive monkey at 3 ug after first instillation; parameters: scale not given: the % may be the effect or the level left
[27] = species: Oryctolagus cuniculus; assay: Effect on ocular irritation in New Zealand albino rabbit assessed as incidence of conjunctival hyperemia at 0.3 ug after 1 to 5 hrs; format: functional, Conjunctiva
Outline: as §1

[28] = species: Macaca fascicularis; assay: Inhibition of intraocular pressure in hypertensive monkey at 1 ug, bid; details: Eye
[29] = species: Oryctolagus cuniculus; assay: Effect on ocular irritation in New Zealand albino rabbit assessed as incidence of conjunctival hyperemia at 1 ug after 1 to 5 hrs; format: functional, Conjunctiva
Outline: as §1

[30] = species: Oryctolagus cuniculus; assay: Effect on ocular irritation in New Zealand albino rabbit assessed as incidence of ocular discharge at 3 ug after 1 to 5 hrs; format: functional, Eye
Outline: as §1

[31] = species: Oryctolagus cuniculus; assay: Effect on ocular irritation in New Zealand albino rabbit assessed as incidence of conjunctival hyperemia at 10 ug after 1 to 5 hrs; format: functional, Conjunctiva
Outline: as §1

[32] = species: Macaca fascicularis; assay: Induction of miosis in monkey; details: cynomolgus monkey, in vivo
[33] = target: Prostaglandin F2-alpha receptor (Bos taurus, UniProt P37289); assay: Displacement of [3H]PGF2 alpha from FP receptor in bovine corpus luteum membrane; format: cell membranes
Chain of Prostaglandin F2-alpha receptor (Bos taurus, UniProt P37289) (P37289 whole entry): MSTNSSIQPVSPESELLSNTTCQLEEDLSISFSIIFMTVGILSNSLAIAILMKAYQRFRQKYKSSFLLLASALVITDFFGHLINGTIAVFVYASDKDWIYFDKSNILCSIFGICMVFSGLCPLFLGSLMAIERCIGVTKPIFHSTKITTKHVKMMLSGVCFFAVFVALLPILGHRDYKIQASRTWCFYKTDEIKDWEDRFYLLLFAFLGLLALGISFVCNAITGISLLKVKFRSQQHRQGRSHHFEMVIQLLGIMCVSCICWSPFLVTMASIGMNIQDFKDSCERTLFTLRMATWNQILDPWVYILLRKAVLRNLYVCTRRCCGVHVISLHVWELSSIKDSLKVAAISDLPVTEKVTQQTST
Outline: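 Nonspecific binding was set with 10 µM unlabeled PGF2α or cloprostenol. Bound and free ligand were separated by vacuum filtration on PEI-soaked GF/B filters and counted. Ki came from nonlinear fitting across several experiments.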

[34] = target: Prostaglandin F2-alpha receptor (Mus musculus, UniProt P43117); assay: Agonist activity at FP receptor in Swiss mouse 3T3 cells assessed as [3H]-IP accumulation by scintillation counting; format: functional, cell-based
Chain of Prostaglandin F2-alpha receptor (Mus musculus, UniProt P43117) (P43117 whole entry): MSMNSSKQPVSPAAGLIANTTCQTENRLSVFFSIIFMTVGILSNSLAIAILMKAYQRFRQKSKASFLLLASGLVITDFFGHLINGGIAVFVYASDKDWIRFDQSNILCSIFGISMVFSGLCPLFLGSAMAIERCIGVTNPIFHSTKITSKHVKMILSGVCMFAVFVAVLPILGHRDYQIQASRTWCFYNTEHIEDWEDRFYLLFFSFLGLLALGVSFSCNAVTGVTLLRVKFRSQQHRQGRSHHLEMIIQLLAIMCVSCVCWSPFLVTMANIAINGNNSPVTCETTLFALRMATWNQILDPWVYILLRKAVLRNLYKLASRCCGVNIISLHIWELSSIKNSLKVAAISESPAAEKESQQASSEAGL
Outline: (§3)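 Swiss 3T3 mouse fibroblasts carry an endogenous FP receptor. They were rinsed in DMEM/F-12 with 10 mM LiCl, then exposed to agonist or vehicle in that medium for 60 min at 37 °C. The reaction was stopped with ice-cold 0.1 M formic acid. Total [3H]-IPs were eluted with ammonium formate in formic acid and counted by scintillation. EC50 and Emax came from nonlinear fits of concentration-response curves pooled from several experiments.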

[35] = target: Prostaglandin F2-alpha receptor (Mus musculus) (UniProt P43117); assay: Agonist activity at FP receptor in Swiss mouse 3T3 cells assessed as [3H]-IP accumulation by scintillation counting relative to control; format: functional, cell-based
Chain of Prostaglandin F2-alpha receptor (Mus musculus) (P43117 whole entry): as above
Outline: as §3

[36] = species: Oryctolagus cuniculus; assay: Effect on ocular irritation in New Zealand albino rabbit assessed as incidence of ocular discharge 1.8 ug after 1 to 5 hrs; format: functional, Eye
Outline: as §1

[37] = species: Oryctolagus cuniculus; assay: Effect on ocular irritation in New Zealand albino rabbit assessed as incidence of conjunctival hyperemia at 1.8 ug after 1 to 5 hrs; format: functional, Conjunctiva
Outline: as §1

[38] = species: Oryctolagus cuniculus; assay: Effect on ocular irritation in New Zealand albino rabbit assessed as incidence of conjunctival swelling 1.8 ug after 1 to 5 hrs; format: functional, Conjunctiva
Outline: as §1

## CC(C)OC(=O)CCC/C=C\C[C@@H]1[C@@H](OC[C@@H](O)CCc2cccc(C(F)(F)F)c2)[C@H](O)C[C@@H]1O
[1]
  Activity: 21%
[2]
  Activity: 23%
[3]
  Activity: 3%
[4]
  Activity: 13%
[5]
  Activity: 13%
[6]
  Activity: 3.12
[7]
  Activity: 10.2
[8]
  Activity: 73%
[9]
  Activity: 38%
[10]
  Activity: 5%
[11]
  Activity: 5%
[12]
  Activity: 25%
[13]
  Activity: 0%
[14]
  Activity: 30%
[15]
  Activity: 35%
[16]
  Activity: Non-toxic
[17]
  Activity: Not Active
[18]
  Activity: 6.57
[19]
  Activity: Non-toxic
[20]
  Activity: 3%
[21]
  Activity: 30%
[22]
  Activity: 45%
[23]
  Activity: 25%
[24]
  Activity: 8%
[25]
  Activity: 15%
[26]
  Activity: 22%
[27]
  Activity: 8%
[28]
  Activity: inactive
[29]
  Activity: 13%
[30]
  Activity: 0%
[31]
  Activity: 23%
[32]
  Activity: Not Active

## O=C(O)CCC/C=C\C[C@@H]1[C@@H](OC[C@H](O)COc2cccc(Cl)c2)[C@H](O)C[C@@H]1O
[33]
  Ki: 140 nM
[34]
  EC50: 62.2 nM
[35]
  Activity: 86%

## O=C(O)CCC/C=C\C[C@@H]1[C@@H](OC[C@H](O)COc2ccccc2)[C@H](O)C[C@@H]1O
[33]
  Ki: 87 nM
[34]
  EC50: 68.6 nM
[35]
  Activity: 67%

## O=C(O)CCC/C=C\C[C@@H]1[C@@H](OC[C@@H](O)CCc2cccc(C(F)(F)F)c2)[C@H](O)C[C@@H]1O
[33]
  Ki: 72 nM
[34]
  EC50: 1.9 nM
[35]
  Activity: 78%

## O=C(O)CCC/C=C\C[C@@H]1[C@@H](OC[C@@H](O)COc2ccccc2)[C@H](O)C[C@@H]1O
[33]
  Ki: 120 nM
[34]
  EC50: 294 nM
[35]
  Activity: 67%

## O=C(O)CCC/C=C\C[C@@H]1[C@@H](OC[C@H](O)CCc2cccc(C(F)(F)F)c2)[C@H](O)C[C@@H]1O
[33]
  Ki: 130 nM
[34]
  EC50: 5.7 nM
[35]
  Activity: 82%

## CCCCC[C@H](O)/C=C/[C@@H]1[C@@H](C/C=C\CCCC(=O)O)[C@@H](O)C[C@H]1O [DINOPROST]
[14]
  Activity: 40%
[29]
  Activity: 100%

## O=C(O)CCC/C=C\C[C@@H]1[C@@H](CC[C@@H](O)CCc2ccccc2)[C@H](O)C[C@@H]1O [LATANOPROST ACID]
[36]
  Activity: 20%
[33]
  Ki: 98 nM
[34]
  EC50: 31.7 nM
[37]
  Activity: 45%
[35]
  Activity: 85%
[38]
  Activity: 40%

## O=C(O)CCC/C=C\C[C@@H]1[C@@H](OC[C@@H](O)COc2cccc(Cl)c2)[C@H](O)C[C@@H]1O
[33]
  Ki: 680 nM
[34]
  EC50: 52.4 nM
[35]
  Activity: 62%
